Assays:
[1] = In vitro inhibition of [3H]GABA uptake in rat synaptosomes; type: functional, subcellular, Brain
Procedure, shortened: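 Rat forebrain homogenized in ice-cold 0.32 M sucrose, spun 10 min at 600g at 4 °C, and the pellet resuspended in pH 7.4 Na/K/Ca/Mg phosphate-glucose buffer. Synaptosomes (0.1 mg protein) preincubated with test substance 8 min at 30 °C. [3H]GABA (final 0.9 nM) plus unlabeled GABA (final 0.9 nM) then added for a further 8 min, followed by filtration. Uptake in the presence of 500 μM nipecotic acid subtracted. IC50 is the mean of 3–7 determinations ± SE.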

[2] = tested on: Mus musculus; assay: In vivo anticonvulsant effect of DMCM-induced clonic seizures in mice at 15 mg/kg intraperitoneal dose expressed as effective dose; type: functional; details: ip
Procedure, shortened: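 Mice; test compound given ip. Clonic seizures induced with DMCM at 15 mg/kg ip. Inhibition of clonic seizures scored by observation, and ED50 expressed in mg/kg.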

[3] = organism: Mus musculus; assay: Anticonvulsant effect of DMCM-induced seizures in mice expressed as effective dose
[4] = Lipophilicity measured as partition between octanol and pH 7.4 buffer; type: physicochemical; details: octanol/pH 7.4 buffer

Row | SMILES | IC50 [1] [nM] | ED50 [2] [mg/kg] | also measured
1 | Cl.Cn1cccc1/C(=C\CCN1CCC=C(C(=O)O)C1)c1ccccc1 | 130 | 1.8 | –
2 | Cc1ccsc1/C(=C\CCN1CCC[C@@H](C(=O)O)C1)c1cccs1 | 690 | – | –
3 | Cc1ccsc1C(=CCCN1CCCC(C(=O)O)C1)c1sccc1C.Cl (configuration not stated) | 87 | 2.6 | –
4 | Cc1ccccc1C(=CCCN1CCC[C@H](C(=O)O)C1)c1ccccc1C.Cl | – | 1.3 | –
5 | Cc1ccccc1/C(=C/CCN1CCC[C@H](C(=O)O)C1)c1sccc1C.Cl | – | 1.2 | –
6 | Cc1ccsc1/C(=C\CCN1CCC[C@H](C(=O)O)C1)c1c(C)cccc1C | 247 | – | –
7 | Cc1ccsc1/C(=C\CCN1CCC[C@H](C(=O)O)C1)c1cccs1.Cl | 60 | 2.5 | –
8 | Cc1ccc(/C(=C/CCN2CCC[C@H](C(=O)O)C2)c2sccc2C)c(C)c1 | 264 | – | –
9 | O=C(O)C1CCCN(CCOC(c2ccccc2)c2ccccc2)C1 (configuration not stated) | 1370 | – | –
10 | Cc1ccccc1/C(=C/CCN1CCC=C(C(=O)O)C1)c1sccc1C.Cl | 130 | 1.9 | –
11 | Cc1ccsc1C(=CCCN1CCC=C(C(=O)O)C1)c1sccc1C.Cl | 138 | 1.8 | –
12 | COc1ccc(C(OCCN2CCCC(C(=O)O)C2)c2ccc(OC)cc2)cc1 (configuration not stated) | > 3000 | – | –
13 | Cl.O=C(O)C1CCCN(CCC=C(c2ccccc2)c2ccccc2)C1 (configuration not stated) | 330 | 3.1 | –
14 | Cc1ccsc1/C(=C\CCN1CCCC(C(=O)O)C1)c1ccccc1 (configuration not stated) | 290 | – | –
15 | Cc1ccsc1/C(=C\CCN1CCC=C(C(=O)O)C1)c1cccs1.Cl | 112 | 2.1 | –
16 | O=C(O)[C@H]1CCCN(CCC=C2c3ccccc3-c3ccccc32)C1 | 1920 | – | –
17 | Cc1cc(Cl)ccc1/C(=C/CCN1CCC=C(C(=O)O)C1)c1sccc1C | 300 | – | –
18 | Cc1ccccc1C(OCCN1CCCC(C(=O)O)C1)c1ccccc1C (configuration not stated) | 388 | – | –
19 | O=C(O)C1=CCCN(CC/C=C(/c2ccccc2)c2cccs2)C1 | 265 | – | –
20 | Cc1ccsc1/C(=C\CCN1CCC=C(C(=O)O)C1)c1ccc(Cl)cc1Cl | 320 | – | –
21 | Cc1ccsc1/C(=C\CCN1CCC=C(C(=O)O)C1)c1cc(Cl)cc(Cl)c1 | 1860 | – | –
22 | Cc1ccsc1/C(=C\CCN1CCC=C(C(=O)O)C1)c1ccc(Cl)cc1 | 848 | – | –
23 | O=C(O)C1CCCN(CCC=C(c2cccs2)c2cccs2)C1 (configuration not stated) | 256 | – | –
24 | Cl.O=C(O)C1=CCCN(CCC=C(c2ccccc2)c2ccccc2)C1 | 341 | 3.6 | –
25 | Cc1ccsc1C(=CCCN1CCC[C@H](C(=O)O)C1)c1sccc1C | 218 | – | –
26 | CN1C(=O)CN=C(c2ccccc2)c2cc(Cl)ccc21 [DIAZEPAM] | – | – | ED50 [3]: 2.5 mg/kg
27 | Cc1ccsc1C(=CCCN1CCC[C@@H](C(=O)O)C1)c1sccc1C.Cl [TIAGABINE HYDROCHLORIDE] | 67 | 1.2 | logD [4]: 1.59

Source: ChEMBL document CHEMBL1126711, “The synthesis of novel GABA uptake inhibitors. 1. Elucidation of the structure-activity studies leading to the choice of (R)-1-[4,4-bis(3-methyl-2-thienyl)-3-butenyl]-3-piperidinecarboxylic acid (tiagabine) as an anticonvulsant drug candidate” (J Med Chem, 1993)
